Measured values taken from PubChem BioAssay.
The source made the active and inactive calls.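 Rule for the calls, unless noted: active = viability at or under a set limit in both replicates, limit being median viability minus 3 SD (cut at about 48% in these data, passing the limit was not always enough); inconclusive = at or under the limit in just one replicate; inactive = at or above the limit in both replicates.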

Assays:
[1] = SK-BR-3 cell growth inhibitors, pilot screen, 24 h, human (AID 572;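 active = viability at or below 10% of carrier control in both of two separate runs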;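 note: compound exposure lasted between 18 and 24 h rather than exactly 24 h; 100% = carrier-treated control wells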); settings: SK-BR-3 viability, CellTiter-Glo luminescence, at 10 µM, stronger effect = lower value
[2] = HUVEC growth inhibition – cell-based, human, primary screen (AID 575;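 active = viability at or below 30% in both replicate assays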;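 note: 100% = median of untreated cell wells with 0.1% DMSO on each plate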); settings: HUVEC proliferation, CellTiter-Glo luminescence, 72 h; at 10 µM; stronger effect = lower value
How it was run: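 Test system: primary human umbilical vein endothelial cells. Quantity: 1250 cells/well. Compound: single 10 µM dose, 0.1% DMSO, from 5x medium stock. Timing: 72 h treatment at 37 °C. Detection: ATP-based CellTiter-Glo luminescent read. Benchmarks: vehicle and MePR control wells. Format: 384-well plates coated with collagen.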

[3] = growth inhibitors of H69AR lung tumor, primary screen, human, duplicate replicates (AID 580); settings: H69AR lung tumor cells viability, ATP luminescence, 72 h; at 10 µM; stronger effect = lower value;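 note: 100% = mean luminescence of untreated wells and 0% = no signal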
[4] = reversal of MRP1-mediated doxorubicin resistance, pilot screen, H69AR cells, doxorubicin co-treatment (AID 601;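 active = viability loss from added drug above about 55%, and viability with drug at most 40%, in both replicates, limit read from the data, passing the limit was not always enough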); settings: CellTiter-Glo, 72 h, at 10 µM; for differential viability (reversal): stronger effect = higher value
[5] = 384-well plate pilot, post-Golgi transport modulator project, inhibition of yeast transport mutant growth (AID 636; in the data active = inhibition above about 31%); settings: absorbance 615 nm, about 18 h, stronger effect = higher value
[6] = growth suppression of yeast trafficking mutant, preliminary HTS, modulators of trafficking downstream of Golgi apparatus project, 1536-format plate, OD 615 nm (AID 637; in the data active = inhibition above about 30%); settings: yeast transport mutant growth, absorbance 615 nm, 18 h; stronger effect = higher value
[7] = H69AR cells + 2 uM doxorubicin, measured here: viability with 2 uM doxorubicin, stronger effect = lower value
[8] = H69AR cells, compound alone cytotoxicity

Compound | viability [1] | viability [2] | viability [3] | differential viability (reversal) ([4]; H69AR cells + 2 uM doxorubicin) | viability [4, 7] [%] | viability [4, 8] [%] | inhibition [5] | inhibition [6]
CCN1CCN(c2nc3c(c(=O)n(C)c(=O)n3C)n2CCSc2ncccn2)CC1 | 116% (inactive) | 91.7% (inactive) | 94.8% (inactive) | 7% (inactive) | 87.8 | 94.8 | -5.07% (inactive) | -9.68% (inactive)
NC(=O)OCC(COC(N)=O)c1ccccc1 | 132% (inactive) | 89.3% (inactive) | 90.7% (inactive) | -6.82% (inactive) | 97.5 | 90.7 | -0.13% (inactive) | 2% (inactive)
CCN(CC)C(c1ccc(C)cc1)c1nnnn1C1CCCCC1 (stereo unspecified) | 64% (inactive) | 102% (inactive) | 75.5% (inactive) | 7% (inactive) | 68.5 | 75.5 | -6.13% (inactive) | -4.73% (inactive)
Cc1cc(C)nc(N(C#N)CC(=O)N2CCC(C(N)=O)CC2)n1 | 104% (inactive) | 85.9% (inactive) | 98.6% (inactive) | 4.1% (inactive) | 94.5 | 98.6 | -7.95% (inactive) | 1.45% (inactive)
CN(c1ccccc1C(=O)NCC1CCCO1)S(C)(=O)=O (stereo unspecified) | 67% (inactive) | 103% (inactive) | 101% (inactive) | 11.2% (inactive) | 90 | 101 | -4.11% (inactive) | 2.36% (inactive)
COc1ccc(CNCC(=O)Nc2cc(C)nn2-c2nc(C)cc(C)n2)cc1OC | 98% (inactive) | 51.1% (inactive) | 11.9% (active) | -58.3% (inactive) | 70.1 | 11.9 | -2.99% (inactive) | 1.15% (inactive)
COc1ccccc1OCc1ccc(C(=O)N2CCN(C(=O)c3ccco3)CC2)cc1 | 116% (inactive) | 111% (inactive) | 99.2% (inactive) | 5.35% (inactive) | 93.9 | 99.2 | -4.13% (inactive) | -9.82% (inactive)
COc1cc2c(C#N)c(N3CCOCC3)nc(N)c2c(N)n1 | 85% (inactive) | 90% (inactive) | 75.2% (inactive) | 8.29% (inactive) | 67 | 75.2 | -0.13% (inactive) | 0.82% (inactive)
O=C(NCC(F)(F)F)Nc1cccnc1 | 82% (inactive) | 92.8% (inactive) | 99.6% (inactive) | 6% (inactive) | 93.6 | 99.6 | -4.19% (inactive) | -4% (inactive)
CSc1c(C#N)c(N)c(C#N)c2c1COC(C)(C)C2 | 94% (inactive) | 90.1% (inactive) | 88% (inactive) | -1.11% (inactive) | 89.1 | 88 | -11.1% (inactive) | 2.1% (inactive)
CN(C)CCN(Cc1ccccc1)c1ccccn1 | 100% (inactive) | 89.1% (inactive) | 101% (inactive) | 8.55% (inactive) | 92.7 | 101 | 3.38% (inactive) | -0.67% (inactive)
O=C(NCc1cccnc1)c1cccc(C(F)(F)F)c1 | 87% (inactive) | 109% (inactive) | 112% (inactive) | 16% (inactive) | 95.7 | 112 | -5.34% (inactive) | 6.55% (inactive)
Cc1ccc(F)cc1NC(=O)C1CCCN(c2ncccn2)C1 (stereo unspecified) | 100% (inactive) | 104% (inactive) | 88.7% (inactive) | -1.88% (inactive) | 90.6 | 88.7 | -6.8% (inactive) | -2.91% (inactive)
O=C(CN1CCC(O)(c2ccc3c(c2)OCO3)CC1)OC1CCCCC1 | 83% (inactive) | 103% (inactive) | 96.8% (inactive) | 3.36% (inactive) | 93.4 | 96.8 | -7.3% (inactive) | 2.73% (inactive)
c1ccc2c(SCc3cn4cccnc4n3)ncnc2c1 | 108% (inactive) | 99.9% (inactive) | 88.4% (inactive) | 10.4% (inactive) | 78 | 88.4 | -4.8% (inactive) | -3.82% (inactive)
O=C(NCC12CC3CC(C1)CC(CNC(=O)N1CCCC1)(C3)C2)N1CCCC1 | 78% (inactive) | 90.1% (inactive) | 84.8% (inactive) | -4.64% (inactive) | 89.5 | 84.8 | -10.3% (inactive) | 1.77% (inactive)
CCOc1ccc(CCNc2nc3c(c(=O)n(C)c(=O)n3C)n2CC)cc1OCC | 108% (inactive) | 101% (inactive) | 88.9% (inactive) | 1.88% (inactive) | 87 | 88.9 | -1.73% (inactive) | 3.27% (inactive)
Cc1ccc(S(=O)(=O)NC(C)C(=O)Nc2ccc(C(N)=O)cc2)cc1 (stereo unspecified) | 81% (inactive) | 88.4% (inactive) | 100% (inactive) | 4.08% (inactive) | 96 | 100 | -0.27% (inactive) | -5.81% (inactive)
O=C(CSc1nc2ccccc2[nH]1)c1ccc2c(c1)OCO2 | 79% (inactive) | 99.8% (inactive) | 107% (inactive) | 22.7% (inactive) | 83.8 | 107 | -0.68% (inactive) | -5.16% (inactive)

Compound | viability [1] | viability [2] | viability [3] | differential viability (reversal) ([4]; H69AR cells + 2 uM doxorubicin) | viability [4, 7] [%] | viability [4, 8] [%] | inhibition [5] | inhibition [6]
COc1c2occc2c(OC)c2c(=O)cc(C)oc12 | 87% (inactive) | 67.9% (inactive) | 91.2% (inactive) | -1.66% (inactive) | 92.8 | 91.2 | 0.13% (inactive) | -5.17% (inactive)
Cc1ccc(S(=O)(=O)C(C#N)c2nc3ccccc3nc2OC(C)C)cc1 (stereo unspecified) | 101% (inactive) | 91% (inactive) | 105% (inactive) | 7.79% (inactive) | 97.3 | 105 | -4.13% (inactive) | 4.55% (inactive)
CCOc1cc2[nH]c(=O)n(CCC(=O)NCCc3ccc(OC)c(OC)c3)c(=O)c2cc1OCC | 103% (inactive) | 75.4% (inactive) | 96.8% (inactive) | 17.1% (inactive) | 79.7 | 96.8 | -3.38% (inactive) | -0.98% (inactive)
CCn1c(SCC(=O)N2CCN(c3ccc(Cl)cc3)CC2)nc2ccccc2c1=O | 96% (inactive) | 77.2% (inactive) | 78.6% (inactive) | -12.9% (inactive) | 91.5 | 78.6 | 5.89% (inactive) | 25.5% (inactive)
Cc1nnc(Nc2ccccn2)c2ccccc12 | 89% (inactive) | 81.1% (inactive) | 87.3% (inactive) | -2.5% (inactive) | 89.8 | 87.3 | 0.27% (inactive) | -4.84% (inactive)
CC(=O)c1c(C)[nH]c(C(=O)Nc2c(C)n(C)n(-c3ccccc3)c2=O)c1C | 82% (inactive) | 101% (inactive) | 90.2% (inactive) | 7.98% (inactive) | 82.2 | 90.2 | -8.63% (inactive) | 0% (inactive)
Nc1ccc(S(=O)(=O)Nc2ccccn2)cc1 | 143% (inactive) | 102% (inactive) | 91.3% (inactive) | 10.3% (inactive) | 81 | 91.3 | 0.78% (inactive) | -1.17% (inactive)
CC1(C)CC(=O)C2=C(C1)NC(=O)CC2C(=O)NCc1ccc(F)cc1 (stereo unspecified) | 106% (inactive) | 110% (inactive) | 111% (inactive) | 15.3% (inactive) | 95.5 | 111 | -4.05% (inactive) | 1.64% (inactive)
O=C(COC(=O)CCC1CCCC1)Nc1ccc(Cl)cn1 | 107% (inactive) | 101% (inactive) | 98.6% (inactive) | 5.36% (inactive) | 93.2 | 98.6 | 0% (inactive) | -1.45% (inactive)
O=C(Nc1ccccc1)N1CCC(c2ccccc2)C1 (stereo unspecified) | 62% (inactive) | 109% (inactive) | 86.7% (inactive) | 19.2% (inactive) | 67.5 | 86.7 | -2.6% (inactive) | 4.92% (inactive)
O=S(=O)(NCc1cn2ccccc2n1)c1cc(F)ccc1F | 107% (inactive) | 89.9% (inactive) | 96.6% (inactive) | 9.41% (inactive) | 87.2 | 96.6 | -5.68% (inactive) | -6.36% (inactive)
CCCCOc1ccccc1C1C(C(N)=O)=C(C)Nc2nnnn21 (stereo unspecified) | 110% (inactive) | 98.3% (inactive) | 93.3% (inactive) | 6.69% (inactive) | 86.6 | 93.3 | -3.9% (inactive) | 0.82% (inactive)
COc1ccccc1NC(=O)NCc1ccc2c(c1)OCO2 | 87% (inactive) | 101% (inactive) | 93% (inactive) | -1.33% (inactive) | 94.4 | 93 | -4.13% (inactive) | -3.82% (inactive)
CCOC(=O)c1cc2c(=O)n3cccc(C)c3nc2n(CC2CCCO2)c1=NC(C)=O (stereo unspecified) | 94% (inactive) | 109% (inactive) | 81.3% (inactive) | 61.6% (active) | 19.6 | 81.3 | -5.14% (inactive) | 0.91% (inactive)
O=c1oc2cc(O)ccc2c2oc3cc(O)ccc3c12 | 108% (inactive) | 85.1% (inactive) | 99.4% (inactive) | 6.57% (inactive) | 92.8 | 99.4 | -5.19% (inactive) | 5.17% (inactive)
COc1cc(NC(=O)c2cccs2)cc(OC)c1 | 72% (inactive) | 95.4% (inactive) | 97.7% (inactive) | 13.6% (inactive) | 84 | 97.7 | -2.97% (inactive) | -8.18% (inactive)
CC1(C)CC(=O)C=C(NCc2ccncc2)C1 | 89% (inactive) | 113% (inactive) | 98.6% (inactive) | -26.3% (inactive) | 125 | 98.6 | -2.3% (inactive) | -3.45% (inactive)
COCCCNC(=O)C1CCN(C(=O)Nc2ccc(Cl)cc2)CC1 | 131% (inactive) | 92.2% (inactive) | 99% (inactive) | 11.6% (inactive) | 87.4 | 99 | -1.04% (inactive) | 1.15% (inactive)
